# Diaph act CS – compounds boosting diaphorase resazurin reduction – biochemical, uHTS, resorufin fluorescence, counter-screen for diaphorase-coupled primary assays, primary screen; Diaphorase/resazurin coupled assay, 16 min; stronger effect = higher value; 1 = vehicle wells, 0 = NADH-free wells; activation factor at 20 µM; 190,000 compounds, 0.005% hits; AID 1229, 2008;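 active means diaphorase activity raised at least twofold by the compound at 20 µM; inactive means activation factor below 2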
#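 Material: Clostridium kluyveri diaphorase, purified enzyme; Quantity: enzyme 0.07 U/mL final; Medium: HEPES pH 7.4 buffer with MgCl2 and Tween 20; Dosing: single compound dose of 20 µM, 1% DMSO final; Schedule: 16 min reaction at room temperature; Measured by: red resorufin fluorescence at 544/590 nm excitation/emission.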
# WT yeast gro inh – growth inhibition of WT strain, primary screen, mitochondrial fusion inhibitor project, WT and mutant strains, chemical genetic; inhibition, % at 10 µM; 190,000 compounds, 2.1% hits; mitochondrial fusion phenotypic screen; AID 1362, 2008; in the data active means inhibition above about 58%; tested in S. cerevisiae
# ROMK mod – ROMK potassium channel modulators, primary screen, cell-based, thallium flux, MLSMR library; ATP-sensitive inward rectifier potassium channel 1 (Homo sapiens), P48048; Tet-inducible ROMK, thallium flux fluorescence; actives lie on both sides; B-score at 10 µM; 130,000 compounds, 2% hits; AID 1918, 2009;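 active means signal ratio slope over the read window, or its plate-corrected B-score, at least 3 SD from the plate mean, either direction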;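 further: B-score of the F/F0 ratio slope over 7 to 12 s after thallium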
# Target sequence (P48048 whole entry, looked up): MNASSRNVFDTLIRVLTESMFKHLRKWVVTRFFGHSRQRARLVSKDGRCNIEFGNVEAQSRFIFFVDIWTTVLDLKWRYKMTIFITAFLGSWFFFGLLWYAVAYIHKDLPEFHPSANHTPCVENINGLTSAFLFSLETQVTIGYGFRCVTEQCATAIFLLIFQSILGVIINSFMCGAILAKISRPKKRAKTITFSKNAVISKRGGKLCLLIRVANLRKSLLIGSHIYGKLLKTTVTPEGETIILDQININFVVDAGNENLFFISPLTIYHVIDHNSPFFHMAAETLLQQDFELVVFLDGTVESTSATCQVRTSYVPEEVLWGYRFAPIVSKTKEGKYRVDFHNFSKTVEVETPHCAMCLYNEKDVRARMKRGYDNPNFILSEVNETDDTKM
# Lmaj promast – Leishmania major promastigote growth inhibition, primary screen | Leishmania major promastigotes, resazurin fluorescence viability | inhibition, % at 10 µM | 200,000 compounds, 9% hits; in the data active means inhibition above about 50%;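 further: promastigotes grown with compound for 44 hours at 28 °C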
# KCC2 mod – KCC2 cotransporter modulators, thallium flux, primary screen, cell-based, HEK293 KCC2, FluoZin-2 fluorescence, MLSMR; Solute carrier family 12 member 5 (Homo sapiens), Q9H2X9; KCC2 cells, thallium flux FluoZin-2 fluorescence; B-score of Tl+ flux slope (higher = more flux/activation; lower = inhibition) at 10 µM; 190,000 compounds, 2.2% hits; AID 1456, 2008;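 active means thallium flux slope and its plate-corrected score both differing from the plate sample mean at a set confidence after two filtering rounds, in either direction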;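 further: slope of fluorescence scaled to starting intensity during 10 to 20 s after thallium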
# Diaph inh CS – diaphorase inhibitors and chemical oxidizers, primary screen, counter-screen for diaphorase-coupled primary assays, biochemical, uHTS, resorufin fluorescence; diaphorase resazurin-to-resorufin fluorescence, NADH, 16 min; bacterial (C. kluyveri) enzyme, not human; 190,000 compounds, 0.69% hits; inhibition, % at 20 µM;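 active means primary screen inhibition at 20 µM above a set limit, cut at about 50% in these data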;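 further: plate controls were DMSO with full reaction for no effect and wells lacking NADH for full effect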
#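 Assay system: diaphorase enzyme from Clostridium kluyveri; Input: enzyme working solution with 0.14 U/mL diaphorase; Timing: 16 min at room temperature; Technique: resorufin fluorescence, excitation 544 nm, emission 590 nm; Benchmarks: positive control minus NADH, DMSO neutral control.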
# Lmaj promast 1uM – Leishmania major promastigote growth inhibition, confirmation, 1 µM repeat of primary hits | shares compounds with Lmaj promast | L. major promastigote growth, resazurin fluorescence, 48 h | inhibition, % at 1 µM | 1,100 compounds, 13% hits;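 active means inhibition above about 50% in both repeat tests, limit read from the data; inconclusive means one repeat under the set limit, the other over it; inactive means both repeats under the set limit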
# KCC2 secondary – KCC2 modulators in sodium-free buffer, confirmation, cell-based, HEK293 KCC2, thallium flux, secondary assay; shares compounds with KCC2 mod; FluoZin2 fluorescence; stronger effect = higher value; normalised thallium flux (F/F0 slope) at 10 µM; 3,700 compounds, 15% hits;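 active means thallium flux slope above the same plate's solvent-only control mean plus 3 SD; inconclusive means the two replicate wells disagree; inactive means no significant difference from solvent-only control wells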
# KCC2 bumet counter – thallium flux persisting under bumetanide in KCC2 cells, confirmation, counter-screen for KCC2 modulator project, cell-based, HEK293 KCC2, FluoZin2, secondary assay 3 | shares compounds with KCC2 mod | HEK293-KCC2 + bumetanide/ouabain; stronger effect = higher value | normalized thallium flux at 10 µM | 3,700 compounds, 49% hits;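 active means thallium entry rate above the same plate's blocked-transporter control wells by more than 3 SD; inconclusive means the two repeat wells disagree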;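 further: raw slope of fluorescence over initial fluorescence between 10 and 20 s after thallium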
# KCC2 sec2 – KCC2 modulators without ouabain present, confirmation, cell-based, HEK293 KCC2, thallium flux, FluoZin2, secondary assay 2 | shares compounds with KCC2 mod | thallium flux FluoZin2 fluorescence; actives lie on both sides; F/F0 rise rate, 10–20 s post-thallium | 3,700 compounds, 23% hits | normalized thallium flux at 10 µM;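 active means thallium flux slope more than 3 SD above or below the plate's solvent-only control mean, mostly below; inconclusive means the two repeat wells disagreed; inactive means no significant shift from solvent-only controls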;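 further: raw slope with 0.1% DMSO as baseline and bumetanide as block control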
# HEK counter1 – thallium flux modulation in parental HEK cells, confirmation, counter-screen for KCC2 modulator project, cell-based, counterscreen 1. AID 1716, 2009. thallium flux rate (normalised fluorescence) at 10 µM. HEK293 parental cells, thallium flux FluoZin2, ouabain; baseline-ratio fluorescence slope, 10–20 s after thallium. 3,700 compounds, 46% hits. shares compounds with KCC2 mod;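 active means thallium flux rate significantly above the same plate's solvent-only control wells, beyond their mean plus 3 SD; inconclusive means the two replicate wells gave conflicting results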
# KCC2 ouabain – KCC2 inhibitors and activators, ouabain retest, confirmation, HEK-KCC2 cells. raw Tl+ flux slope (below DMSO = inhibition, above = activation) at 10 µM. 3,700 compounds, 48% hits. shares compounds with KCC2 mod. HEK293-KCC2, thallium flux FluoZin2 fluorescence; bidirectional: low = inhibitor, high = activator;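 active means thallium flux slope beyond 3 SD from same-plate DMSO control mean in most replicates, usually higher, sometimes lower; inconclusive means repeat tests gave conflicting results; inactive means no significant difference from controls in most replicates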;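 further: slope of initial-normalized fluorescence between seconds 10 and 20 after thallium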
# HEK counter2 – native HEK Tl+ uptake effects, second counter-screen – HEK cells, counterscreen 2, counter-screen for KCC2 modulator project, confirmation; shares compounds with KCC2 mod; HEK293 parental, thallium flux FluoZin-2 fluorescence slope; thallium flux slope at 10 µM; 3,700 compounds, 33% hits;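 active means thallium flux slope above the same plate's solvent-control mean plus 3 SD in both duplicate wells; inconclusive means duplicate wells that disagreed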;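 further: run without ouabain in cells lacking the KCC2 cotransporter; slope of fluorescence scaled to its starting value between 10 and 20 s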
# The depositor's hits bear a star; ? = inconclusive; / = no result given. The list is not random: actives were taken first. Their share in the collection is about 12%.
SMILES,Diaph act CS,WT yeast gro inh,ROMK mod,Lmaj promast,KCC2 mod,Diaph inh CS,Lmaj promast 1uM,others
COc1ccc(C2=NN(c3nc4ccccc4s3)C(=O)/C2=C\N(C)C)cc1,1,4.1,0.109,53.9*,0.173,-4.6,-17.6,
COCCCNC(=O)C(=O)NCCCOC(C)C,0.9,18.4,/,-6.5,/,8.7,/,
S=c1sc2c(Cl)ncnc2n1-c1ccccc1,0.8,-6.1,0.0234,87.0*,-4.29*,15.0,30.4,KCC2 secondary=0.00579;KCC2 bumet counter=0.00465;KCC2 sec2=0.0331;HEK counter1=0.00728;KCC2 ouabain=0.0188;HEK counter2=0.01
CCN(CC)C(=S)SSC(=S)N(CC)CC,1.1,86.7,/,100.3*,1.67,-5.0,98.0*,
COc1cccc(C2C3=C(CC(C)(C)CC3=O)Nc3cc(OC)c(OC)cc32)c1 (centres undefined),1.1,-12.1,-0.133,2.7,0.465,-6.4,/,
O=C(Nc1ccc(Cl)cn1)c1ccc([N+](=O)[O-])o1,0.9,15.9,-0.645,99.7*,1.44,12.7,79.7*,
Cc1ccc(S(=O)(=O)N[C@H](C(=O)OCn2nnc3ccccc3c2=O)C(C)C)cc1,0.9,0.2,0.477,67.4*,-0.112,9.6,-8.3,
Cc1cccc(C)c1-n1nnnc1S(=O)(=O)Cc1ccccc1Cl,1,25.6,-0.331,76.7*,-0.884,1.7,-19.7,
COc1cc(/C=C/C(=O)Nc2cc(S(=O)(=O)N3CCOCC3)ccc2N2CCCC2)cc(OC)c1OC,0.9,1.9,0.588,8.0,0.177,7.2,/,
CC(=O)Nc1cccc(Oc2cc(C#N)c(C#N)cc2N2CCCCCC2)c1,0.7,-0.5,/,61.5*,-1.75,34.8,0.3,
Cc1ccc(C(=O)OCC(=O)c2ccc(Cl)s2)s1,0.7,25.8,/,92.4*,-0.573,26.0,-8.2,
CC(C)C(NS(=O)(=O)c1cccc2nsnc12)C(=O)NCc1ccco1 (centres undefined),/,/,0.16,/,0.225,/,/,
CCOC(=O)c1ccccc1-c1csc(NS(=O)(=O)c2ccc(Cl)cc2)n1,0.9,18.2,/,-9.0,-3.75,6.2,/,
CCN(CC)C(=S)SC1=CCS(=O)(=O)C1,0.9,-14.0,0.608,1.9,-3.41,13.6,/,
CCOc1ccc(N(CC)S(=O)(=O)c2ccc3c(c2)oc(=O)n3C)cc1,0.9,-29.1,/,57.2*,1.02,5.9,-12.0,
O=C(CNC(=O)c1ccco1)OCc1ccc(Cl)cc1,0.9,-1.1,/,-1.6,0.0565,8.7,/,
CC12CCCCN1CCCc1c2[nH]c2ccccc12 (centres undefined),0.9,-2.9,0.169,64.4*,8.24*,8.5,-2.4,KCC2 secondary=?;KCC2 bumet counter=0.0044;KCC2 sec2=0.0293;HEK counter1=0.00766;KCC2 ouabain=?;HEK counter2=0.0106
Cc1cc(C)n(CCc2nc(-c3cc4ccccc4o3)cs2)n1,0.7,/,/,100.0*,-1.16,26.1,-1.8,
COc1ccc(OC(C)c2nnc(N)s2)cc1 (centres undefined),1.1,-10.7,1.33,-3.8,0.38,-14.0,/,
CCCN(CCC)S(=O)(=O)c1ccc(NS(=O)(=O)c2ccc(F)cc2)cc1,0.7,18.2,/,0.8,-0.768,26.8,/,
CN(C)C(=O)N(CCCN1CCOCC1)Cc1cccc2ccccc12,/,/,/,/,-0.828,/,/,
COc1ccc(NC(=O)NCCN2CCc3ccccc3C2)cc1,0.9,1.3,/,14.1,-2.38,10.4,/,
O=[N+]([O-])c1ccccc1C1Nc2cccc3cccc(c23)N1,0.4,-10.1,/,96.7*,/,56.9*,-9.0,
N#CC(C#N)=C1C(=O)N(CCN2CCOCC2)c2ccccc21,/,/,0.37,/,0.273,/,/,
COC(=O)c1cccc2c1-c1ccccc1/C2=N/O,0.9,23.3,0.282,70.1*,-1.06,7.8,-28.9,
SMILES,Diaph act CS,WT yeast gro inh,ROMK mod,Lmaj promast,KCC2 mod,Diaph inh CS,Lmaj promast 1uM,others
COCCCn1[nH]c2c3c(ccc2c1=O)C(=O)c1ccccc1C3=O,0.9,14.1,/,93.7*,/,14.9,6.5,KCC2 secondary=0.00503;KCC2 bumet counter=?;KCC2 sec2=0.0304;HEK counter1=0.00805;KCC2 ouabain=0.0192;HEK counter2=0.0118
C[N+]1(C2CCC3CCCC2C3O)CCCC1 (centres undefined),1,6.1,0.155,64.9*,-0.469,4.9,-11.5,
CCCNC(=O)c1ccc2c(c1)C1C3CCC(C3)C1C(c1ccccc1)N2 (centres undefined),0.9,62.4*,-1.58,80.9*,1.18,14.5,3.2,
Fc1cccc(-c2nnn3c2nc(Cl)c2ccccc23)c1,0.9,33.5,0.0472,98.3*,-0.192,11.6,80.8*,
CCOC(=O)c1c(C)oc2c1C(=O)c1ccccc1C2=O,0.9,42.0,0.0328,97.9*,0.238,12.3,14.2,
Cc1nn(Cc2c(F)c(F)c(F)c(F)c2F)c(C)c1NC(=O)c1c(-c2ccccc2)nn(-c2ccccc2)c1C,1.2,-39.3,/,10.0,-0.715,-15.2,/,
